Laboratory results reported in ChEMBL document CHEMBL4765301, “Discovery of novel TNNI3K inhibitor suppresses pyroptosis and apoptosis in murine myocardial infarction injury” (Eur J Med Chem, 2020).
Calls of active or inactive are those of the source. The calls are words filed in the database; no cut-off is given here.

Experiments:
[1] = system: H9c2; test: Inhibition of OGD-induced apoptosis in rat H9c2 cells assessed as early apoptotic cells at 0.5 uM incubated for 24 hrs by annexinV-FITC and PI staining based flow cytometry analysis (reference value: 3.53 %); type: functional
[2] = system: H9c2; test: Inhibition of OGD-induced apoptosis in rat H9c2 cells assessed as reduction in IL-1beta level at 0.5 to 1 uM by Western blot analysis; type: functional, cell-based; settings: dose 0.5-1 µM
Outline: (§1)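 H9c2 cells under OGD were treated with saline or 0.5 or 1.0 µM inhibitor. Cells were trypsinised, washed in cold PBS, lysed in RIPA with sonication and centrifuged 30 min. Total protein was quantified and separated by SDS-PAGE, then transferred to PVDF. Blots were probed with primary and secondary antibodies and detected by ECL.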

[3] = system: H9c2; test: Inhibition of OGD-induced apoptosis in rat H9c2 cells assessed as reduction in GSDMD level at 0.5 to 1 uM by Western blot analysis; type: functional, cell-based; settings: dose 0.5-1 µM; outline: as §1
[4] = system: Mus musculus; test: Cardioprotective activity in C57BL/6 mouse model of myocardial infarction assessed as reduction in ventricular dilatation at 25 mg/kg, ip administered for 28 days and measured on day 28 by H and E staining based fluorescence microscopy; type: functional, organism-based; settings: time 28.0 day
Outline: (§2)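 MI made in male C57BL/6 mice (5-6 weeks) by permanent LAD ligation under ip ketamine (100mg/kg)/xylazine (10mg/kg), ventilated. Groups: sham, saline (NS), inhibitor 25 mg/kg ip every two days, n=4. Hearts examined after 28 days; TTC, Masson's trichrome and H&E staining of sections for infarct, collagen/scar, LV inflammatory cells and dilatation.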

[5] = target: Vascular endothelial growth factor receptor 1 (Homo sapiens) (UniProt P17948); test: Inhibition of recombinant human FLT1 (783 to end residues) assessed as residual activity at 1 uM using KKKSPGEYVNIEFG as substrate incubated for 40 mins by [gamma-33P]-ATP scintillation counting based radiometry assay relative to control
Sequence of Vascular endothelial growth factor receptor 1 (Homo sapiens) (P17948 whole entry): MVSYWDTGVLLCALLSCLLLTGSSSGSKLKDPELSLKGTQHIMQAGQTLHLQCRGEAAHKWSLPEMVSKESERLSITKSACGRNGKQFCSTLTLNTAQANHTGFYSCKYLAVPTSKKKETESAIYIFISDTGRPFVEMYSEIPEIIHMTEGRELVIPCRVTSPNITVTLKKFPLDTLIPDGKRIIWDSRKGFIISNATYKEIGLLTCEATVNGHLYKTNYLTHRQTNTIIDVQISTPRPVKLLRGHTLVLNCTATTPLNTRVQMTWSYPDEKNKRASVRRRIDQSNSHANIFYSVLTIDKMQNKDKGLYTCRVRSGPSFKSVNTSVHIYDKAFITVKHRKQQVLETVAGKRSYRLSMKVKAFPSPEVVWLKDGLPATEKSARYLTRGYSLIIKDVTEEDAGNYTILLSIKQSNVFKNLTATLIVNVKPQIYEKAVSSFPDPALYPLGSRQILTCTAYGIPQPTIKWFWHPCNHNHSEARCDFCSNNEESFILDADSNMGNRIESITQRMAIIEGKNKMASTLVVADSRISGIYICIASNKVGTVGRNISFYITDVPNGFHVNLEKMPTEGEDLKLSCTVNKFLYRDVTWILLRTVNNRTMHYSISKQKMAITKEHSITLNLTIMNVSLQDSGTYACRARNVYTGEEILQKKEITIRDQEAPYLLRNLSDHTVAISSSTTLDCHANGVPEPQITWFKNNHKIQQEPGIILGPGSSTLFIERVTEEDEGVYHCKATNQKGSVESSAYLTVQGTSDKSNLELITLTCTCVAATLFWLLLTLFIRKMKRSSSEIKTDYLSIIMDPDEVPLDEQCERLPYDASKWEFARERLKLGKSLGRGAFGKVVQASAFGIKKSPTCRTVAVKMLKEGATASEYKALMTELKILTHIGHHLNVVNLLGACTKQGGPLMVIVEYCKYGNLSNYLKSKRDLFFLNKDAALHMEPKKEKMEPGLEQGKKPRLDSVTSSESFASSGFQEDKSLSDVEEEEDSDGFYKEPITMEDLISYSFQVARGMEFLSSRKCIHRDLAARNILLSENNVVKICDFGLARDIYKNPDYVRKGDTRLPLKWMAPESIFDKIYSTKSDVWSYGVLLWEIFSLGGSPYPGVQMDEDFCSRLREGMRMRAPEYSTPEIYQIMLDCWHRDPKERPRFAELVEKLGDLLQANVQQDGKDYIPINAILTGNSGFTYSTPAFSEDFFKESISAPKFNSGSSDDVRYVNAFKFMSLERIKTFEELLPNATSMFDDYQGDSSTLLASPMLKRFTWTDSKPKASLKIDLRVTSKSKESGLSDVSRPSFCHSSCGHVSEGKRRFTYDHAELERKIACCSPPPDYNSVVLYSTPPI

[6] = system: H9c2; test: Inhibition of OGD-induced apoptosis in rat H9c2 cells assessed as reduction in caspase1 level at 0.5 to 1 uM by Western blot analysis; type: functional, cell-based; settings: dose 0.5-1 µM; outline: as §1
[7] = target: T1, Serine/threonine-protein kinase TNNI3K (Rattus norvegicus) (UniProt Q7TQP6); test: Inhibition of TNNI3K in rat H9c2 cells assessed as reduction in p38 phosphorylation at 0.5 to 1 uM by Western blot analysis; type: cell-based; settings: dose 0.5-1 µM; outline: as §1
T1 sequence (whole entry): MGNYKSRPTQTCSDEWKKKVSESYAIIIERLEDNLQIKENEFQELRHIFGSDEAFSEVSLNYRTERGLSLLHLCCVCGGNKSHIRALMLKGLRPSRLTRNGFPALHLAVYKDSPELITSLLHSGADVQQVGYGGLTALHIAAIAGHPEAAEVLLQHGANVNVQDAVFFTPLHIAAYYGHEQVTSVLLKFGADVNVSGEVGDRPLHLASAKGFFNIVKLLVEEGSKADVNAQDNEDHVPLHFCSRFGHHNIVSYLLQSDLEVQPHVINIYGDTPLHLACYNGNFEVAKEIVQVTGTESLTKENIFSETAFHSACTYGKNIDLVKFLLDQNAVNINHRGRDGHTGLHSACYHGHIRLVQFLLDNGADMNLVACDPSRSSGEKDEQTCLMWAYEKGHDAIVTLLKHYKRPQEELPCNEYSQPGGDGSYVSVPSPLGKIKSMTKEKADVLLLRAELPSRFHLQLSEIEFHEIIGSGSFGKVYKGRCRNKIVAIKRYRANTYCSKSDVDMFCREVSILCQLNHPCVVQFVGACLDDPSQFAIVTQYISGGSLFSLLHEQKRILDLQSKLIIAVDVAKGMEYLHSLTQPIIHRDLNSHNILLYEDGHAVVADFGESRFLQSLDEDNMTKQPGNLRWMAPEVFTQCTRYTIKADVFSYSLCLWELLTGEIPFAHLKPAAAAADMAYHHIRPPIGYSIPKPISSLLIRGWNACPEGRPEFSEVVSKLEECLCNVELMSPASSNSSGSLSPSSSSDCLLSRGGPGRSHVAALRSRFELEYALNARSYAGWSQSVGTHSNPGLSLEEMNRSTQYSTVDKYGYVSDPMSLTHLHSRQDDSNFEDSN

[8] = target: Receptor tyrosine-protein kinase erbB-2 (Homo sapiens) (UniProt P04626); test: Inhibition of recombinant human HER2 (676 to end residues) assessed as residual activity at 1 uM using poly(Glu, Tyr) 4:1 as substrate incubated for 40 mins by [gamma-33P]-ATP scintillation counting based radiometry assay relative to control
Sequence of Receptor tyrosine-protein kinase erbB-2 (Homo sapiens) (P04626 whole entry): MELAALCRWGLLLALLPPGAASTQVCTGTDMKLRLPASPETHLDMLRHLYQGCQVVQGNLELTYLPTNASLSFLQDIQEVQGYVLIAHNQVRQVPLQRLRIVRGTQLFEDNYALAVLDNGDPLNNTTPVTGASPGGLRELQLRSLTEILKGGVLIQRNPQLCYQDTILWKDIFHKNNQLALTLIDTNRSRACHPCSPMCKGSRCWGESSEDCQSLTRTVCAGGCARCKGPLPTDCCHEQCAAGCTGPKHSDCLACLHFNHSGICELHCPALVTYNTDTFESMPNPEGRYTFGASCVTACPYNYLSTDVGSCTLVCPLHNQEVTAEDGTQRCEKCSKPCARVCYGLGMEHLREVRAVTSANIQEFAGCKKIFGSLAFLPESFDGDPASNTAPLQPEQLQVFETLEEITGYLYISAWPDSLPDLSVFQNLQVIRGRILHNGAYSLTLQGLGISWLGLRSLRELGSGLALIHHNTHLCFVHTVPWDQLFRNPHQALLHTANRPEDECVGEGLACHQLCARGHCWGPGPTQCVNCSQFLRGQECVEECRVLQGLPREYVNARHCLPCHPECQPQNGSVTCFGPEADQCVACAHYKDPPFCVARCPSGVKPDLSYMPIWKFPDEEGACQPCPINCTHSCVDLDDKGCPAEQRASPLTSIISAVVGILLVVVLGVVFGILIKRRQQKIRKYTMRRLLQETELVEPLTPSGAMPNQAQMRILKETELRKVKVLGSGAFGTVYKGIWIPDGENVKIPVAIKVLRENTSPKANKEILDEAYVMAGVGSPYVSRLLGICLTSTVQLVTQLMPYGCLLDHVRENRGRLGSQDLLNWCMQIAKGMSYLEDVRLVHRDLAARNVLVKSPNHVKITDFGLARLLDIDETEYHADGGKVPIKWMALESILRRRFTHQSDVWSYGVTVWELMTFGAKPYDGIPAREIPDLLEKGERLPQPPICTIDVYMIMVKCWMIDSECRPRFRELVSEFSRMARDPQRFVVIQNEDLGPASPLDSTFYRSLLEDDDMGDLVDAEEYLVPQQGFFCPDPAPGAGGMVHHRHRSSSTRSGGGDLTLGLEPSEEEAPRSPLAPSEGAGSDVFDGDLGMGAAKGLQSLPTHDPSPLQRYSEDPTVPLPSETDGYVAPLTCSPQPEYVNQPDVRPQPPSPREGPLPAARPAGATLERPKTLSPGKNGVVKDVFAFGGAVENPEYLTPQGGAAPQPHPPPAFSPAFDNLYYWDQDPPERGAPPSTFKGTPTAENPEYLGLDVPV

[9] = system: H9c2; test: Cytoprotective activity against OGD-induced cell death in rat H9c2 cells assessed as cell viability at 10 uM incubated for 24 hrs by MTT assay (reference value: 42.08 to 49.11 %); type: functional; settings: read-out: Activity
[10] = system: H9c2; test: Inhibition of OGD-induced apoptosis in rat H9c2 cells assessed as early apoptotic cells at 1 uM incubated for 24 hrs by annexinV-FITC and PI staining based flow cytometry analysis (reference value: 3.53 %); type: functional
[11] = system: H9c2; test: Inhibition of OGD-induced apoptosis in rat H9c2 cells assessed as reduction in proIL-1beta level at 0.5 to 1 uM by Western blot analysis; type: functional, cell-based; settings: dose 0.5-1 µM; outline: as §1
[12] = system: Mus musculus; test: In vivo inhibition of TNNI3K in C57BL/6 mouse assessed as p38 phosphorylation at 25 mg/kg, ip administered for 28 days and measured on day 28 by immunohistochemical staining based fluorescence microscopy; type: functional, organism-based; settings: time 28.0 day
Outline: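 Male C57BL/6 mice (5-6 weeks) with LAD-ligation MI; sham, saline or 25 mg/kg ip every two days, n=4, 28 days. Heart sections given EDTA (pH 8.0) or citrate (pH 6.0) microwave antigen retrieval, then primary antibody 30-40 min at 37°C. Detection by HRP polymer secondary with DAB (IHC) or fluorescent secondary (IF). Positive cells were quantified.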

[13] = target: Vascular endothelial growth factor receptor 2 (Homo sapiens) (UniProt P35968); test: Inhibition of recombinant human KDR (790 to end residues) assessed as residual activity at 1 uM using myelin basic protein as substrate incubated for 40 mins by [gamma-33P]-ATP scintillation counting based radiometry assay relative to control
Sequence of Vascular endothelial growth factor receptor 2 (Homo sapiens) (P35968 whole entry): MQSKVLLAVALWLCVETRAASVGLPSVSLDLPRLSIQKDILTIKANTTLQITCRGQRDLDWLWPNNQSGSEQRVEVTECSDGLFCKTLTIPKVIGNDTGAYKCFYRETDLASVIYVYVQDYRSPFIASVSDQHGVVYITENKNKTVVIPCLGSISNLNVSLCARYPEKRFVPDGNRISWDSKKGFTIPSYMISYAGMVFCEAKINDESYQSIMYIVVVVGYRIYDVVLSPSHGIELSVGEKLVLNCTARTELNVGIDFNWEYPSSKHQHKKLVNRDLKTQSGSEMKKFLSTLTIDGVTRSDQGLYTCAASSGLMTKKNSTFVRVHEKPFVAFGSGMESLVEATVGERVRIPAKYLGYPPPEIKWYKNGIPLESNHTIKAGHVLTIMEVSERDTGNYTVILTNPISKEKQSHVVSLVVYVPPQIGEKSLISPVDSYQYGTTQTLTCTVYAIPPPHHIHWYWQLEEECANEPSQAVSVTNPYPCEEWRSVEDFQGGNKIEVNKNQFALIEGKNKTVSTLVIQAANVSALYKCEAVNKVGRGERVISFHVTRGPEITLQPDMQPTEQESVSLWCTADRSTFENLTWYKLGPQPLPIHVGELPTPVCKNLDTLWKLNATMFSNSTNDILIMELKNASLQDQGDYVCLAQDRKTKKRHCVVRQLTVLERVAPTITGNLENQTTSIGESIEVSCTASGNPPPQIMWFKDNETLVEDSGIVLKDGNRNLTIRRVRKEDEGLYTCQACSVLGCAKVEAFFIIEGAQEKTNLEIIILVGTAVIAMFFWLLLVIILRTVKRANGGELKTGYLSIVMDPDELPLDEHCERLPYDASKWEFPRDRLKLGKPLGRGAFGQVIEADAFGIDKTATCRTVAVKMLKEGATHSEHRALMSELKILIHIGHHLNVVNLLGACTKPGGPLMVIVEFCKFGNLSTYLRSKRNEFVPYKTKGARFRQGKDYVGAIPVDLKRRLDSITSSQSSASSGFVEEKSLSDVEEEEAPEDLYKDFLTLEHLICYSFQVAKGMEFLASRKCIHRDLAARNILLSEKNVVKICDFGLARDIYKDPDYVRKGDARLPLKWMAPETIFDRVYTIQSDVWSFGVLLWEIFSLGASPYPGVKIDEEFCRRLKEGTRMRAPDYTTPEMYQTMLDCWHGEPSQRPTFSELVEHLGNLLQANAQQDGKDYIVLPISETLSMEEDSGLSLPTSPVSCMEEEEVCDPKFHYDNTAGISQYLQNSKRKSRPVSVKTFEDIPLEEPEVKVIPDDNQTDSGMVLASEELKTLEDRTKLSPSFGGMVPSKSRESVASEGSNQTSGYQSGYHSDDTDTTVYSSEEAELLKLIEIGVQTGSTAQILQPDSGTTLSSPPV

[14] = system: Mus musculus; test: Cardioprotective activity in C57BL/6 mouse model of myocardial infarction assessed as reduction in left ventricular inflammatory cells at 25 mg/kg, ip administered for 28 days and measured on day 28 by H and E staining based fluorescence microscopy; type: functional, organism-based; settings: time 28.0 day; outline: as §2
[15] = system: Mus musculus; test: Cardioprotective activity in C57BL/6 mouse model of myocardial infarction assessed as reduction in collagen deposition at 25 mg/kg, ip administered for 28 days and measured on day 28 by […] staining based fluorescence microscopy; type: functional, organism-based; settings: time 28.0 day
Outline: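 Male C57BL/6 mice (5-6 weeks); MI by permanent LAD ligation under ip ketamine (100mg/kg)/xylazine (10mg/kg) with ventilation; sham group operated without LAD occlusion. Post-MI mice randomised to sham, normal saline or inhibitor groups (n=4); 25 mg/kg given ip every two days. Hearts assessed after 28 days: TTC staining (infarct yellow-white, viable red), Masson's trichrome (blue collagen) and H&E.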

In the case of CN(C)CCCN1CCc2c(sc3ncnc(Nc4ccc(N(C)C)c(NC(=O)c5ccco5)c4)c23)C1, the inhibition at 0.5 µM [1] was 3.59%, the inhibition [2] was “Active” and the inhibition [3] was “inactive”. For the same molecule, the Activity [4] was “Active”, the Activity [5] was 91% and the inhibition [6] was “inactive”. For the same molecule, the inhibition [7] was “Active”, the Activity [8] was 96% and the viability at 10 µM [9] was 89%. The inhibition at 1 µM [10] was 3.17%, the inhibition [11] was “inactive” and the inhibition [12] was “Active”. The Activity [13] was 80%, the Activity [14] was “Active” and the Activity [15] was “Active”.
